These results are taken from ChEMBL document CHEMBL3734696, “Discovery of novel 5-fluoro-N(2),N(4)-diphenylpyrimidine-2,4-diamines as potent inhibitors against CDK2 and CDK9” (Medchemcomm, 2015).

Usually GI50 stands for the concentration that inhibits growth by half. The low end stands for greater sensitivity of the cells, the high end for lower sensitivity of the cells. For orientation: EC50 means the concentration giving half of the maximal effect. A high value points to a less potent agent. What is called IC50 is the concentration needed to halve the response being measured. Low values mean greater potency, high ones weaker potency.

One series has as its system A549. Nature of the series: Antiproliferative activity against human A549 cells after 3 days by SRB method. The class given is functional. The settings on record: A549, 72 h. An outline of the steps: (§1)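 Freshly trypsinized cells seeded at 1500–7500 per well with compound added from DMSO-diluted stock. After 3 days, attached cells fixed with cold 50% TCA, stained with 0.4% SRB, and bound dye solubilized. Value is the mean of three independent determinations.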
A general note: The SRB assay estimates cell density from bound dye.

Series [1] can be described thus: Antiproliferative activity against human DU145 cells after 3 days by SRB method. In kind it is functional. As to conditions: DU-145, 72 h. Summed up:
as §1

Series [2] is described as follows: Antiproliferative activity against human KBVIN cells after 3 days by SRB method. The class given is functional. The settings on record: 72 h. An outline of the steps: as §1
The subject of series [3] is Human immunodeficiency virus 1. Description: Antiviral activity against Human immunodeficiency virus 1 NL 4-3 infected in MT4 cells measured on day 4 post infection by p24 assay. In kind it is functional, organism-based. The settings on record: Human immunodeficiency virus 1, NL 4-3, MT4, 96 h.
A further series has as its system MT4. Description: Cytotoxicity against human MT4 cells. In kind it is cell-based.
Another series concerns the target CDK9/cyclin T1 (Homo sapiens, UniProt P50750). Description: Inhibition of CDK9/Cyclin-T1 (unknown origin) using UlightCFFKNIVTPRTPPPSQGK-amide substrate after 90 mins by […]. The class given is protein-complex assay.
The target in series [4] is Cyclin-dependent kinase 2/cyclin E1 (Homo sapiens, UniProt P24941). Description: Inhibition of CDK2/cyclin E1 (unknown origin) expressed in Sf9 insect cells using UlightCFFKNIVTPRTPPPSQGK-amide substrate after 15 mins by […].
Series [5] is described as follows: Therapeutic index, ratio of IC50 for human MT4 cells to EC50 for Human immunodeficiency virus 1 NL 4-3. In kind it is cell-based. As to conditions: read-out: Ratio IC50/EC50.

Sequence of CDK9/cyclin T1 (O60563 whole entry): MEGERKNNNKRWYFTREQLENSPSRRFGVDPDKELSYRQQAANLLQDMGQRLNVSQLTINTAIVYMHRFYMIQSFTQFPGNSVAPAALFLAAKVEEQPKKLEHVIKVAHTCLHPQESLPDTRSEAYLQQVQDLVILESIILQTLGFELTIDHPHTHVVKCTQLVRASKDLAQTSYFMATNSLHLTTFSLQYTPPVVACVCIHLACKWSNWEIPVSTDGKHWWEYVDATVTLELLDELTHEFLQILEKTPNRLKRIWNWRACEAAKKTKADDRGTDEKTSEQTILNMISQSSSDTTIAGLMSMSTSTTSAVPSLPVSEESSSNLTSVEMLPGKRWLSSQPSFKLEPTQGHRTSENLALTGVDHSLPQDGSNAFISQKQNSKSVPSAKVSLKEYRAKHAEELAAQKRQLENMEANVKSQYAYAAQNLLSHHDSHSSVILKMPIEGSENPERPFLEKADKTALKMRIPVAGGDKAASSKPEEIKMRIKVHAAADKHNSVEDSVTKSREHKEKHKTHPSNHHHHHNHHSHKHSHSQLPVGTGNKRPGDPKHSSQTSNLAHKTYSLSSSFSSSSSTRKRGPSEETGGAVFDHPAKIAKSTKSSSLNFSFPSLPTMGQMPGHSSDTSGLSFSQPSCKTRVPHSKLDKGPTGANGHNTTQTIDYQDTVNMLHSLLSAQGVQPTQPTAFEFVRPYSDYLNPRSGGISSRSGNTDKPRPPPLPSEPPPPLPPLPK
Sequence of CDK9/cyclin T1 (P50750 whole entry): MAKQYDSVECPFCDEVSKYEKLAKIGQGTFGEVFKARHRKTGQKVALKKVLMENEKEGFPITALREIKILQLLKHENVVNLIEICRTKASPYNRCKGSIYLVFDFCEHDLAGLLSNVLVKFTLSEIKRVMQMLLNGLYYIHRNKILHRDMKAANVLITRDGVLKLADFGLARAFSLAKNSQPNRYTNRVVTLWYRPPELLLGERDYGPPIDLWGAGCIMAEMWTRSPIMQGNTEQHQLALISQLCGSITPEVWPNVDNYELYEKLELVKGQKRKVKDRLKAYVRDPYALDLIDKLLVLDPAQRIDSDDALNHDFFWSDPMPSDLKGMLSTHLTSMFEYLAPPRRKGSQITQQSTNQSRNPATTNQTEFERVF

As to `Fc1ccc(Nc2nc(Nc3cccc(N4CCOCC4)c3)ncc2F)cc1`, the 50% growth inhibitory concentration (GI50) with A549 was 3.83 µM; in series [1], over 10 µM; in series [2] it was over 10 µM.

As for `O=C(Nc1ccccn1)c1cccc(Nc2ncc(F)c(Nc3ccc(F)cc3)n2)c1`, the 50% growth inhibitory concentration (GI50) with A549 came out at 15.3 µM; in series [1], 15.1 µM; in series [2], 13.7 µM.

In the case of `CN1CC[C@H](c2c(O)cc(O)c3c(=O)cc(-c4ccccc4Cl)oc23)[C@H](O)C1` [ALVOCIDIB], the results for the GI50 (with A549; in series [1]; in series [2]) were 0.14 µM, 0.15 µM and 0.18 µM, respectively. The half-maximal effective concentration (EC50) in series [3] was 0.015 µM. The molecule also gave an IC50 in the series on MT4 of 0.067 µM.

As to `O=C(Nc1cccc(Nc2ncc(F)c(Nc3ccc(F)cc3)n2)c1)c1cccc([N+](=O)[O-])c1`, the GI50 was found to be 7.25 µM in the series on A549, 12.6 µM in series [1] and 11.3 µM in series [2].

As for `CS(=O)(=O)N1CCN(C(=O)c2cccc(Nc3ncc(F)c(Nc4ccc(F)cc4)n3)c2)CC1`, the results for the 50% growth inhibitory concentration (GI50) (in the series with A549; in series [1]; in series [2]) were 12.2 µM, 17.9 µM and over 10 µM, respectively.

As to `O=C(Nc1cccc(Nc2ncc(F)c(Nc3ccc(F)cc3)n2)c1)c1cnccn1`, the GI50 in the series on A549 was found to be 10.3 µM; in series [1], 26.4 µM; in series [2] it was 20.1 µM.

In the case of `O=C(Nc1cccc(Nc2ncc(F)c(Nc3ccc(F)cc3)n2)c1)c1ccccc1`, the GI50 in the series with A549 is 37.8 µM; in series [1], over 10 µM; in series [2] it was over 10 µM.

As for `O=C(Nc1ccc(C(F)(F)F)cc1)c1cccc(Nc2ncc(F)c(Nc3ccc(F)cc3)n2)c1`, the 50% growth inhibitory concentration (GI50) (with A549; in series [1]; in series [2]) was over 10 µM in each case.

For `CN(C)CCNC(=O)c1cccc(Nc2ncc(F)c(Nc3ccc(F)cc3)n2)c1`, the GI50 with A549 amounted to 1.45 µM; in series [1], 4.34 µM; in series [2], 7.26 µM. For the same molecule, the IC50 at CDK9/cyclin T1 came to 1.72 µM; in series [4], 4.65 µM.

Consider `Fc1cnc(Nc2cccc(N3CCOCC3)c2)nc1Nc1c(F)cccc1F`, for which the concentration for 50% growth inhibition (GI50) in the series with A549 is 1.09 µM; in series [1] it was 4.24 µM; in series [2], over 10 µM. Besides, the figures for the IC50 (against CDK9/cyclin T1; in the series on MT4; in series [4]) were 0.33 µM, 10.2 µM and 5.85 µM, respectively. In series [3], this molecule registered a concentration giving a half-maximal response (EC50) of 1.37 µM. Also, in series [5], the selectivity ratio worked out at 7.45.

Regarding `COCC(=O)Nc1cccc(Nc2ncc(F)c(Nc3ccc(F)cc3)n2)c1`, the GI50 came out at 2.05 µM in the series on A549, 4.46 µM in series [1] and 3.94 µM in series [2]. The results for the IC50 (at CDK9/cyclin T1; in series [4]) were 2.02 µM and 3.27 µM, respectively.

Consider `COc1cc(NC(=O)c2cccc(Nc3ncc(F)c(Nc4ccc(F)cc4)n3)c2)cc(OC)c1`, for which the GI50 with A549 was found to be 13.8 µM; in series [1], 13.7 µM; in series [2] it was 12.7 µM.

Take `O=C(Nc1ccc(N2CCOCC2)cc1)c1cccc(Nc2ncc(F)c(Nc3ccc(F)cc3)n2)c1`: the GI50 (in the series with A549; in series [1]; in series [2]) was over 10 µM throughout.

`Fc1cnc(Nc2cccc(N3CCOCC3)c2)nc1Nc1ccc(Cl)c(Cl)c1`: the GI50 is 12 µM in the series with A549, over 10 µM in series [1] and over 10 µM in series [2].

Consider `O=C(c1cccc(Nc2ncc(F)c(Nc3ccc(F)cc3)n2)c1)N1CCCCC1`, for which the concentration for 50% growth inhibition (GI50) in the series on A549 is 13.2 µM; in series [1] it was 13 µM; in series [2], 13.8 µM.

Take `O=C(Nc1nccs1)c1cccc(Nc2ncc(F)c(Nc3ccc(F)cc3)n2)c1`: the GI50 (with A549; in series [1]; in series [2]) was over 10 µM in each case.

As to `CN1CCC(C(=O)Nc2cccc(Nc3ncc(F)c(Nc4ccc(F)cc4)n3)c2)CC1`, the GI50 in the series with A549 was 1.33 µM; in series [1] it was 1.15 µM; in series [2], 11.9 µM. The IC50 at CDK9/cyclin T1 turned out to be 2.45 µM; in series [4] it was 1.24 µM.

For the molecule `CC(=O)N1CCCN(C(=O)c2cccc(Nc3ncc(F)c(Nc4ccc(F)cc4)n3)c2)CC1`, the values for the 50% growth inhibitory concentration (GI50) (in the series on A549; in series [1]; in series [2]) were 9.96 µM, 15.7 µM and 16.7 µM, respectively. For the same molecule, the values for the half-maximal inhibitory concentration (IC50) (at CDK9/cyclin T1; in series [4]) were 15.6 µM and 60.6 µM, respectively. Further, in series [3], the half-maximal effective concentration (EC50) worked out at 7.08 µM. For the same molecule, the selectivity ratio in series [5] turned out to be 2.18.

Consider `O=C(Nc1ccc2c(c1)OCO2)c1cccc(Nc2ncc(F)c(Nc3ccc(F)cc3)n2)c1`, for which the concentration for 50% growth inhibition (GI50) in the series with A549 was 12.9 µM; in series [1], 11.6 µM; in series [2], 12 µM.

As for `O=C(Nc1cccc(Nc2ncc(F)c(Nc3ccc(F)cc3)n2)c1)c1ccncc1`, the values for the concentration for 50% growth inhibition (GI50) (in the series with A549; in series [1]; in series [2]) were 1.65 µM, 4.33 µM and 4.57 µM, respectively. The half-inhibitory concentration (IC50) at CDK9/cyclin T1 stood at 2.57 µM; in series [4] it was 15.3 µM.

In the case of `Fc1cnc(Nc2cccc(N3CCOCC3)c2)nc1Nc1cc(Cl)cc(Cl)c1`, the concentration for 50% growth inhibition (GI50) in the series on A549 is 11.6 µM; in series [1] it was over 10 µM; in series [2] it was 22.5 µM.

As to `O=C(c1cccc(Nc2ncc(F)c(Nc3ccc(F)cc3)n2)c1)N1CCOCC1`, the 50% growth inhibitory concentration (GI50) in the series on A549 came out at 11.2 µM; in series [1], 11.9 µM; in series [2], 13.1 µM.

Take `O=C(Nc1cc(Cl)cc(Cl)c1)c1cccc(Nc2ncc(F)c(Nc3ccc(F)cc3)n2)c1`: the concentration for 50% growth inhibition (GI50) in the series with A549 turned out to be 17.4 µM; in series [1], 17.5 µM; in series [2], 20.7 µM.

Regarding `CN(C)c1ccc(C(=O)Nc2cccc(Nc3ncc(F)c(Nc4ccc(F)cc4)n3)c2)cc1`, the GI50 (in the series on A549; in series [1]; in series [2]) was over 10 µM in each case.

For `Cn1ccnc1NC(=O)c1cccc(Nc2ncc(F)c(Nc3ccc(F)cc3)n2)c1`, the 50% growth inhibitory concentration (GI50) with A549 came out at 10.1 µM; in series [1] it was 15.1 µM; in series [2], 13.1 µM.

In the case of `O=C(NCCO)c1cccc(Nc2ncc(F)c(Nc3ccc(F)cc3)n2)c1`, the GI50 in the series on A549 stood at 11.8 µM; in series [1], 13.4 µM; in series [2], 21.4 µM.

`COc1ccc(NC(=O)c2cccc(Nc3ncc(F)c(Nc4ccc(F)cc4)n3)c2)cc1`: the GI50 is 11 µM in the series with A549, over 10 µM in series [1] and 15.7 µM in series [2].

Take `COc1ccc(N2CCN(C)CC2)cc1Nc1ncc(F)c(Nc2ccc(F)cc2)n1`: the GI50 with A549 stood at 1.13 µM; in series [1], 0.91 µM; in series [2], 0.91 µM. Further, the half-inhibitory concentration (IC50) (on CDK9/cyclin T1; in series [4]) was over 10 µM each time.

Consider `COc1ccc(N2CCOCC2)cc1Nc1ncc(F)c(Nc2ccc(F)cc2)n1`, for which the GI50 in the series on A549 is 18.3 µM; in series [1] it was over 10 µM; in series [2], over 10 µM.

Consider `CN1CCN(C(=O)c2cccc(Nc3ncc(F)c(Nc4ccc(F)cc4)n3)c2)CC1`, for which the GI50 was determined as 9.07 µM in the series on A549, 10.9 µM in series [1] and 12.3 µM in series [2]. Besides, the IC50 on CDK9/cyclin T1 was 11.3 µM; in series [4] it was 22.1 µM.
